From PubChem BioAssay
A selection: hits, their analogues and other compounds. The true share with any hit is near 1.5%.
PKA-R1A activ – activates the PKA-R1A holoenzyme complex; activation, % at 11.4 µM; PKA-R1A dissociation, Cy5-IP20 fluorescence polarization; scaled: DMSO 0%, 113 µM cGMP 100%; P00514+P68181; AID 504707; 340,000 tested, 0.083% active;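 active = percent activation above the mean of all tested compounds plus 3 SD, cut at about 19% in these data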;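 also: higher means more PKAc released from R1A so a rise in polarization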
PKA-R2B activ – activates the human PKA-R2B holoenzyme complex. P22694+P31323. PKA-R2B holoenzyme dissociation, Cy5-IP20 fluorescence polarization; R2B truncated from residue 108, S112A mutant; 0% DMSO only, 100% 113 µM cGMP. activation, % at 11.4 µM. 340,000 tested, 0.079% active. AID 504700;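 active = activation above a cutoff set at the mean over all compounds plus 3 SD, cut at about 18% in these data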;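 also: higher means more holoenzyme dissociation and a rise in polarization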
Target sequence (P31323 whole entry, looked up, other chains not shown, the tested form may be a part): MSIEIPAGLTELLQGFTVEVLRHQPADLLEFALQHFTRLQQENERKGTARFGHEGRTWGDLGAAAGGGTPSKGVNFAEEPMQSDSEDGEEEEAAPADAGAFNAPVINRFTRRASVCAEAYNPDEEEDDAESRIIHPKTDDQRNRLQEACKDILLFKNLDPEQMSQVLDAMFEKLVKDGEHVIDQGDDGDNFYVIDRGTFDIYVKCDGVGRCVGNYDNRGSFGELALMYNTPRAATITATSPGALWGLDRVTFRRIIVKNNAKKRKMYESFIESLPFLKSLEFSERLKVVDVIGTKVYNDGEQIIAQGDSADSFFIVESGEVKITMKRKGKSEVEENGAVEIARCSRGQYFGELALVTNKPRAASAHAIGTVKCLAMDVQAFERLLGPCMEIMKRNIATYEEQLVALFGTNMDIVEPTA
Rin1-Abl PPI inh – inhibitors of human Rin1-Abl protein interaction; P00519+Q13671; TR-FRET Rin1/Abl binding, biochemical; inhibition, % at 7.35 µM; 360,000 tested, 0.4% active; AID 588664; in the data active = inhibition above about 5%, passing the limit was not always enough
H9c2 protect – modulators protecting cardiomyocytes from myocardial damage | 360,000 tested, 0.63% active | H9c2 cardiomyocytes, H2O2 injury protection, ATPLite, 2 h | protection from H2O2 cell death, % at 20 µM;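 active = compounds giving at least 50% protection of heart cells from peroxide-induced death in the single-dose screen, raw or plate-pattern-corrected value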;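 also: 0% = DMSO wells with peroxide and 100% = DMSO wells without peroxide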
TbMetRS inhib – blocks T. brucei methionyl-tRNA synthetase activity; purified T. brucei MetRS, ATP depletion, Kinase-Glo luminescence; AID 624268; inhibition, % at 11.9 µM; 360,000 tested, 0.4% active;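 active = inhibition above a per-plate cutoff of the control wells' mean inhibition plus 3 SD, cut at about 5.5% in these data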;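 also: 0% = DMSO wells median and 100% = median of wells with control inhibitor compound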
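Dosing: 11.9 µM single point; system: parasite MetRS enzyme; technique: luminescence of leftover ATP; times: 15 min enzyme-compound preincubation, 2 h reaction, 10 min detection, 25 °C; replicates: each compound tested once; read-out basis: percent inhibition relative to median high and low control wells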
R2B FP artifact – FP assay interference, PKA-R2B counter-screen | AID 504796 | activation, % at 11.4 µM | FP artifact counterscreen, fluorescence polarization | shares compounds with PKA-R2B activ | 270 tested, 6% active; in the data active = activation above about 20%;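 also: Cy5 labelled IP20 peptide probe with compound but no PKA protein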
PKA-R2B act conf – confirmation of human PKA-R2B complex activators | activation, % at 11.4 µM | fluorescence polarization, activation | shares compounds with PKA-R2B activ | AID 504797 | 270 tested, 9% active; in the data active = activation above about 19%
Target sequence (P31323 whole entry, looked up): as the sequence (P31323 whole entry, looked up, other chains not shown, the tested form may be a part) above
* = called active by the depositor; . = not tested or not shown.

SMILES | PKA-R1A activ | PKA-R2B activ | Rin1-Abl PPI inh | H9c2 protect | TbMetRS inhib | R2B FP artifact | PKA-R2B act conf
CN(CCN(C)C(=O)c1[nH]cnc1C(=O)Nc1ccccc1)C(=O)c1[nH]cnc1C(=O)Nc1ccccc1 | -12 | -3 | 1 | 18 | 0 | . | .
CCN(CC)C(=O)N1CCN(Cc2ccc3c(c2)OCO3)CC1 | 13 | 5 | -8 | 10 | 0 | . | .
CC(=O)NS(=O)(=O)c1ccc(N=NN2CCOCC2)cc1 | 3 | 23* | 4 | -1 | 0 | 1 | 9
COCCCNC(=O)c1csc([C@@H]2O[C@H](CO)[C@H](O)[C@H](O)[C@H]2O)n1 | . | . | -3 | -3 | 0 | . | .
CCOC(=O)c1ccc(N(C(=O)CNC(=O)c2ccco2)C(C(=O)NCC2CCCO2)c2ccc(OC)c(OC)c2)cc1 (stereo unspecified) | 7 | 19* | 3 | -4 | 0 | 2 | -2
COc1ccc(C(C(=O)NCC2CCCO2)N(C(=O)CNC(=O)c2ccco2)c2ccccc2)cc1OC (stereo unspecified) | 7 | 4 | -1 | 2 | 0 | . | .
Cc1cc(C(=O)NC2CCCN(Cc3ccc(Cl)cc3)C2)c(C)o1 (stereo unspecified) | 3 | 20* | 0 | 8 | 1 | 2 | 0
O=C1NCCCN1C1OC(CO)C(O)C1O (stereo unspecified) | 11 | 22* | 2 | -4 | 0 | 6 | 6
O=C(Nc1cccc(-c2nnc(-c3ccccc3)o2)c1)c1ccco1 | -4 | -8 | -1 | 25 | 0 | . | .
COc1cc(CCC(=O)OCC(=O)N2CCc3ccccc32)cc(OC)c1OC | -3 | 1 | -1 | -3 | -1 | . | .
CCOc1ccc(NC(=O)CN2C(=O)NC3(CCCCCC3)C2=O)cc1 | -4 | 20* | 4 | -1 | 0 | -3 | -3
COc1ccc(NS(=O)(=O)c2cc(NC(=O)c3ccccc3F)ccc2N2CCCC2)cc1 | -10 | 19* | -1 | -4 | -1 | -3 | -3
Cc1ccc2nc(/C(C#N)=C/c3ccccc3C(=O)O)[nH]c2c1 | 1 | -3 | 1 | 3 | -1 | . | .
N#C/C(=C(/O)CCl)c1nnc2n1CCCCC2 | 7 | -3 | -6 | 6 | -1 | . | .
Cn1cnc(S(=O)(=O)Nc2cc(C(F)(F)F)ccc2N2CCOCC2)c1 | -4 | 20* | 0 | 5 | 0 | 1 | -1
O=C(Nc1ccc(Cl)cn1)c1cccc(S(=O)(=O)N2CCCCCC2)c1 | 4 | 20* | 3 | -1 | 0 | 2 | -2
COCC(=O)Nc1cccc(C(F)(F)F)c1 | 6 | 19* | -5 | 9 | 0 | 0 | -1
O=C(O)CC(Cc1ccc(Cl)cc1)C(=O)Nc1ccc([N+](=O)[O-])cc1 (stereo unspecified) | 3 | 19* | 2 | 2 | 1 | -4 | -1
S=C(Nc1ccccc1)Nc1nc2ccccc2n1CCOc1ccc(Br)cc1 | -9 | 6 | -3 | 10 | 3 | . | .
COc1ccc(C)cc1NCc1cc(=O)oc2cc(-c3ccccc3)c(O)cc12 | 5 | 6 | 0 | 7 | 1 | . | .
CCN1C=C(C(=O)c2ccccc2)C(=O)CC1 | 9 | 20* | 0 | 7 | 1 | 3 | 2
CC(=O)N1CCCC(C(=O)c2ccc3c4c(cccc24)CC3)C1 (stereo unspecified) | 1 | 25* | -4 | 6 | 0 | 2 | 0
COCCn1c(SCC(=O)NCCc2ccccc2)nc2c([nH]c3ccccc32)c1=O | -6 | 20* | 0 | -7 | 0 | 3 | 0
COc1ccc(S(=O)(=O)Nc2ccc(NC(C)=O)cc2)cc1Br | 2 | 22* | -1 | -17 | 1 | 2 | 3
O=C(c1cccs1)N1CCN(c2nnc(-c3ccccc3)c3ccccc23)CC1 | -1 | -12 | -3 | 3 | 0 | . | .
SMILES | PKA-R1A activ | PKA-R2B activ | Rin1-Abl PPI inh | H9c2 protect | TbMetRS inhib | R2B FP artifact | PKA-R2B act conf
COc1ccc(/C=C/C(=O)NCC(=O)N/N=C/c2cc(Br)ccc2OCc2ccccc2)cc1 | 5 | 3 | 0 | -6 | 0 | . | .
C=CCNC(=O)c1ccc(-c2nc3ccccc3nc2-c2ccccc2)cc1 | 2 | 22* | -3 | 8 | 0 | -1 | 4
O=[N+]([O-])c1cccc(-c2ccc(C(=S)N3CCOCC3)o2)c1 | -21 | -4 | -4 | 0 | 0 | . | .
Cc1ccc(NC(=O)CCn2c(=O)[nH]c3ccsc3c2=O)cc1F | -8 | 4 | 1 | 2 | 0 | . | .
CC(=O)NCC(=O)OC(C)C(=O)Nc1ccc(C(C)=O)cc1 (stereo unspecified) | 0 | 19* | 4 | 0 | -1 | -3 | 2
CC1(C(=O)NCc2cccc(C(F)(F)F)c2)CCN1Cc1ccc2ccccc2c1 (stereo unspecified) | . | . | 2 | -6 | 0 | . | .
CCC(NC(=O)OCc1ccccc1)C(=O)Oc1ccc2ccc(=O)oc2c1 (stereo unspecified) | -15 | 19* | 1 | 6 | 0 | 0 | 3
NS(=O)(=O)c1ccc(CCNC(=O)c2ccc(Cl)c(S(=O)(=O)N3CCCCC3)c2)cc1 | 0 | 18* | 2 | -5 | 0 | 4 | 6
C[C@H](O)[C@@H]1C(=O)N2CCc3c([nH]c4ccccc34)[C@@H]2C[C@@H]1N(C)C(=O)Nc1cccc2ccccc12 | . | . | -1 | -1 | 1 | . | .
CC(NC(=O)Cc1ccc(F)cc1)c1ccc(F)cc1 (stereo unspecified) | 2 | 19* | 0 | -2 | 0 | 1 | 6
CCOC(=O)N1CCC(Nc2c(NCCCN(C)Cc3ccccc3)c(=O)c2=O)CC1 | 10 | 20* | 0 | 18 | -1 | 0 | 2
CCOc1ccccc1N(CC(=O)Nc1cccc2ccccc12)S(C)(=O)=O | 5 | -1 | -1 | 8 | 2 | . | .
COCCN1C=C2C(=O)C(C)(OC(=O)CCC(=O)OC)C(=O)C=C2C=C1C1CC1 (stereo unspecified) | 0 | 20* | 0 | -7 | 0 | 2 | -3
CC1=CC2=NC(=O)CC(C)(C(=O)N(CC(=O)NC(C)(C)C)C3CCCC3)N2C=C1 (stereo unspecified) | -4 | 22* | 3 | -3 | 0 | -1 | -1
CCOc1ccc(Oc2ccc(-c3nnc(-c4ccccc4)o3)cc2[N+](=O)[O-])cc1 | 13 | 21* | 4 | -2 | 0 | -1 | -1
Cc1cc(NS(=O)(=O)c2ccc(NC(=O)c3ccc([N+](=O)[O-])cc3)cc2)nc(C)n1 | -3 | -2 | 1 | 0 | 0 | . | .
O=C(COC(=O)CCNS(=O)(=O)c1ccccc1)NNC(=O)c1ccccc1 | 2 | -7 | 0 | 7 | 0 | . | .
CN(C)c1ccc(N=Nc2ccc(S(=O)(=O)O)cc2)c2ccccc12 | -8 | 30* | 1 | 3 | 0 | -2 | 11
CC(=O)c1ccc(OCC(=O)Nc2nnc(C3CC3)s2)cc1 | 0 | 20* | -1 | -3 | 0 | 5 | 2
